Assay outcomes as filed in PubChem BioAssay.
Shown are actives, neighbours in structure and some others; about 4.1% of the full set was active somewhere.
KCC2 mod: KCC2 (human) Cl- transport modulation | AID 1456 | KCC2 cells, thallium flux FluoZin-2 fluorescence | Q9H2X9 | 2.2% of 190,000 active | B-score of Tl+ flux slope (higher = more flux/activation; lower = inhibition) at 10 µM;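 active means thallium flux slope and its plate-corrected score both differing from the plate sample mean at a set confidence after two filtering rounds, in either direction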;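 further: slope of fluorescence scaled to starting intensity during 10 to 20 s after thallium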
KCNQ1 pot: human KCNQ1 channel potentiation or activation; P51787; CHO-K1 KCNQ1, thallium flux FluxOR fluorescence; hits give high values; B-score at 10 µM; 0.35% of 310,000 active; AID 2648;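 active means fluorescence ratio B-score, a plate-corrected score, at least three library SD, with initial intensity B-score within 5 SD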
Target sequence (P51787 whole entry, looked up): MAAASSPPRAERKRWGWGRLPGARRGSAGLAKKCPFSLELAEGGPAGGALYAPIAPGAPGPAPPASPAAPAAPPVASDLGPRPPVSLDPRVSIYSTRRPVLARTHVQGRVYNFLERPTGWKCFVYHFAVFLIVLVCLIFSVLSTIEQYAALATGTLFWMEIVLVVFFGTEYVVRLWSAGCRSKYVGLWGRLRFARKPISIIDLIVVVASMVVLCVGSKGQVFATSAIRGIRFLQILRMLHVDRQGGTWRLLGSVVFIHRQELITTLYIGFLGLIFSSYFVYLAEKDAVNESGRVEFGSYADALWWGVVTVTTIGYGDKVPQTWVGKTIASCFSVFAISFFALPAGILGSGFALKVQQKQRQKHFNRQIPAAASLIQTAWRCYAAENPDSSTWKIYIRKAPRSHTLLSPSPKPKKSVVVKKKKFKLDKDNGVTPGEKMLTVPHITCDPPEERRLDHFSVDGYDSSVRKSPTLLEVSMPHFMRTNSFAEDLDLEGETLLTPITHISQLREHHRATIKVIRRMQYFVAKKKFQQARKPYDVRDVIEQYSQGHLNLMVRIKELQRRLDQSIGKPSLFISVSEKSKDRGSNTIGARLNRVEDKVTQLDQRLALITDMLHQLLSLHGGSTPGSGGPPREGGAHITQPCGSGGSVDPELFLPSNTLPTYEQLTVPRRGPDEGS
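Test system: CHO-K1 cells stably expressing KCNQ1 / Medium: assay buffer / Also added: depolarizing K+/Tl+ stimulus, K2SO4 and Tl2SO4 each 12.5 mM in 5x stock / Incubation: 90 min dye loading and 20 min compound exposure, both at room temperature / Signal: thallium influx via FluxOR fluorescence, kinetic imaging / Evaluation: B score of baseline-normalized fluorescence ratio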
KCNK3 inh: human KCNK3 channel inhibition, primary screen; O14649; CHO-KCNK3 thallium flux, FluxOR fluorescence; hits give low values; AID 602410; 0.84% of 340,000 active; B-score at 10 µM;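 active means B-score under library mean minus 4 SD, starting fluorescence ratio at most library mean plus 5 SD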;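 further: more negative B-score means stronger inhibition of thallium flux through KCNK3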
KCNK9 inh: human KCNK9 channel inhibition | AID 488922 | 1.2% of 310,000 active | B-score at 10 µM | HEK293 KCNK9, FluxOR thallium flux fluorescence; hits give low values;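 active means ratio B-score over 3 SD below the library mean, with starting fluorescence within 5 SD of its mean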;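 further: negative B-score means less thallium flux so channel inhibition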
hERG rescue: compounds protecting human hERG from proarrhythmic drug block | Q12809 | CHO-hERG, FluxOR thallium flux, dofetilide IC70 present | activation (rescue from dofetilide block), less the hit threshold, % at 10 µM | 0.51% of 310,000 active;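 active means activation above the mean of controls blocked by dofetilide plus 5 SD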;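 further: thallium influx through hERG after potassium depolarization seen as dye fluorescence rise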
KCNQ1 block: human KCNQ1 channel inhibition | P51787 | CHO-K1 KCNQ1, FluxOR thallium flux fluorescence; hits give high values | B-score at 10 µM | 1.3% of 310,000 active | AID 2642;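 active means compounds whose thallium flux B-score, printed positive for inhibition, exceeds three library SD while starting fluorescence stays within three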;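 further: channel opened by potassium depolarization with thallium stimulus after 20 min compound exposure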
KCNK9 inh conf: confirmation of human KCNK9 potassium channel inhibitors; shares compounds with KCNK9 inh; HEK293 KCNK9 cells, FluxOR thallium flux fluorescence; inhibition, % at 10 µM; 43% of 4,900 active; AID 492992;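 active means thallium signal inhibited by more than 5 SD of the compound-free buffer control wells, on both duplicate plates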;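 further: 0% = assay buffer control wells without compound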
Kir2-1 spec: tests whether KCNK9 modulators also affect mouse Kir2.1 | 4% of 4,900 active | Kir2.1 cells, FluxOR thallium flux fluorescence | shares compounds with KCNK9 inh | inhibition, % at 10 µM | AID 492993;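 active means thallium signal drop more than 5 SD beyond the mean of the no-compound control wells, seen in both duplicate plates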;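 further: signal is fluorescence rise after thallium addition divided by baseline fluorescence; plate controls were assay buffer only for no effect and full block by chlorpromazine control for full effect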
HEK293 Tl ctr: non-induced cell nonspecific activity of KCNK9 modulators; AID 492997; shares compounds with KCNK9 inh; inhibition, % at 10 µM; 40% of 4,900 active; non-induced KCNK9-HEK293, FluxOR thallium flux;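 active means thallium signal drop beyond 5 SD of the untreated control mean, on both duplicate plates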;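 further: plate controls were buffer only IC0 wells for no effect and SID17386958 at its maximal inhibitory level for full effect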
Starred values were filed as active, the others as inactive; i = inactive; · = no result shown.

SMILES | KCC2 mod | KCNQ1 pot | KCNK3 inh | KCNK9 inh | hERG rescue | KCNQ1 block | KCNK9 inh conf | Kir2-1 spec | HEK293 Tl ctr
COc1cccc(-c2ccc(C#N)c(OC(=O)c3c(Cl)cccc3Cl)n2)c1 | 0.817 | i | i | -10* | -6.1 | i | 38.0%* | i | 27.5%*
Cc1nnsc1C(=O)N1CCCC(N2CCN(c3ccc(F)cc3)CC2)C1 (stereo not drawn) | · | i | i | i | -13.2 | i | · | · | ·
COc1ccc(CN(Cc2cccn2C)S(=O)(=O)c2cccc(C(F)(F)F)c2)cc1 | -1.01 | i | i | -8.83* | -10.2 | 6* | 45.5%* | i | 34.5%*
N#CC1(Cc2ccccc2)c2ccccc2C=CN1C(=O)c1ccccc1 (stereo not drawn) | -0.0703 | i | i | -9.84* | -18.9 | 6* | 46.5%* | i | 31.0%*
COc1ccc(CN(C)Cc2cc(=O)oc3cc(C)c(C(C)C)cc23)cc1OC | · | i | i | i | -12.6 | i | · | · | ·
O=C(NC1CCCCCC1)c1c2c(nc3ccccc13)CCN(Cc1ccccc1)C2 | -0.386 | i | i | i | -10.7 | i | · | · | ·
Cc1ccc(C(=O)COC(=O)CNC(=O)Cc2ccccc2)cc1[N+](=O)[O-] | 0.507 | i | i | i | -1.7 | i | · | · | ·
COCCCN1C(=O)c2ccc(C(=O)OCC(=O)N(CCC#N)c3cc(C)cc(C)c3)cc2C1=O | · | i | i | i | -12.8 | i | · | · | ·
COc1cc(C)c(NC(=O)C(=S)N2CCCC2)cc1C | 0.0179 | i | i | i | -16.1 | i | · | · | ·
CCN(CC)c1nc(N)c2c(N)nc3c(c2c1C#N)CC(c1ccccc1)O3 (stereo not drawn) | -0.0299 | i | i | i | -10.2 | i | · | · | ·
O=C(/C=C/c1cn(-c2ccccc2)nc1-c1cccnc1)c1ccco1 | -0.848 | i | i | i | -34.3 | i | · | · | ·
CC(C)=CCc1c(O)ccc(C2COc3c(CC=C(C)C)c(O)cc(O)c3C2=O)c1O (stereo not drawn) | · | i | i | -23.8* | -17.6 | i | 65.5%* | i | 27.5%*
Cc1ccccc1C(=O)NCC(=O)N1CCN(C/C=C/c2ccccc2)CC1 | · | · | i | · | · | · | · | · | ·
Cc1ccccc1N=C(NOCc1ccc(Cl)cc1Cl)c1nonc1N | 1.01 | i | i | -16.1* | -11.4 | i | 81.5%* | i | 46.0%*
Cc1ccc(C)c2[nH]c(=O)c(CN(Cc3ccco3)C(=O)Nc3ccccc3)cc12 | -0.307 | i | i | -13.3* | -15.5 | i | 62.5%* | i | i
CC(C)(C)c1ccc(C(=O)CC(Sc2ccc(Cl)cc2)C(=O)O)cc1 (stereo not drawn) | -1.27 | i | i | i | -17.9 | i | i | i | i
CC(=O)Nc1cc2c3c(cccc3c1)-c1ccccc1-2 | · | · | i | · | · | · | · | · | ·
CSc1nc(C(=O)N2CCCC(N3CCN(c4ccccc4C)CC3)C2)cs1 (stereo not drawn) | · | i | i | i | -13.9 | i | i | i | i
Cc1nn(-c2ccccc2)c(Cl)c1/C=N/Nc1ccc(S(=O)(=O)Nc2ccccc2C(=O)O)cc1[N+](=O)[O-] | -1.12 | i | i | i | -11.0 | i | i | i | i
CCC(C)(C)c1ccc(OCCCC[n+]2cccc(C)c2C)c(C(C)(C)CC)c1 | · | i | i | -11.6* | -29.1 | i | 56.5%* | 46.0%* | i
COc1ccc(-n2c(CCc3ccccc3)nnc2SCC(=O)NCc2ccccc2)cc1 | -2.01 | i | i | i | -16.1 | i | i | i | i
Cc1noc(C)c1COc1ccccc1C(=O)N1CCN(S(=O)(=O)c2ccccc2F)CC1 | · | i | i | i | -9.7 | i | · | · | ·
O=C(N1CCCC1)N1CCN(S(=O)(=O)c2ccccc2)CC1 | · | i | i | i | -7.0 | i | · | · | ·
COc1ccccc1/C=N/Nc1cc(C)nc2ccc(C)cc12 | · | i | i | i | -9.5 | i | · | · | ·
COc1ccc2[nH]c(C)c(CCN(Cc3cccs3)C(=S)Nc3cccc(F)c3)c2c1 | · | i | -12.2* | -14.1* | -19.8 | i | 55.0%* | i | 31.0%*
SMILES | KCC2 mod | KCNQ1 pot | KCNK3 inh | KCNK9 inh | hERG rescue | KCNQ1 block | KCNK9 inh conf | Kir2-1 spec | HEK293 Tl ctr
CS(=O)(=O)N(CC(=O)N1CCN(c2ccccc2)CC1)c1ccc(Cl)c(C(F)(F)F)c1 | -4.77 | i | i | i | -6.8 | i | i | i | i
CCOc1ccc(OCCOC(=O)C2CCN(S(=O)(=O)c3ccc(C)c(C)c3)CC2)cc1 | · | i | i | i | -12.7 | i | i | i | i
CCN(CC(=O)Nc1c(F)cccc1F)C(=O)c1ccc(C2SCCS2)cc1 | · | i | i | i | -14.4 | i | · | · | ·
CC1CCC(CC(=O)O)(C(=O)O)CC1 (stereo not drawn) | · | · | i | · | · | · | · | · | ·
Cc1cc(NC(=O)C(C)SCC(=O)N(C)Cc2c(F)cccc2Cl)no1 (stereo not drawn) | · | · | i | · | · | · | · | · | ·
Cc1ccc(-n2c(SCC(=O)N3CC(=O)Nc4ccccc43)nc3ccccc3c2=O)cc1C | -0.39 | i | i | i | -14.9 | i | · | · | ·
CCCCOC(=O)Cn1c(-c2ccccc2)nc2ccccc2c1=O | 0.613 | i | i | -11.4* | -6.8 | i | 56.5%* | i | 52.0%*
CC(C)C1C(=O)CC(c2ccccc2)NC1c1ccccc1 (stereo not drawn) | · | i | i | -11* | -5.5 | i | 40.0%* | i | i
Cc1nn(-c2ccccc2)c(Cl)c1/C=N/NC(=O)c1ccco1 | -0.252 | i | i | -8.65* | -3.9 | i | 49.5%* | i | 27.5%*
Cc1ccc(NC2CCCN(C(=O)c3cn4cccc(C)c4n3)C2)cc1C (stereo not drawn) | · | i | i | i | -4.6 | i | i | i | i
Cc1ccc(C)c(C(=O)COC(=O)c2cc([N+](=O)[O-])ccc2NCCO)c1 | -0.226 | 11* | i | -8.22* | -9.2 | i | 59.0%* | i | i
CCOC(=O)/C(=N\Nc1cccc(C(F)(F)F)c1)N(CCOC)CCOC | -0.375 | i | i | -8.34* | -12.9 | i | 44.5%* | i | 34.5%*
